The RNAGym collection of RNA variant scans (doi:10.1126/science.aae0568)
Variants at the floor of the assay were thinned out.

B1: tRNA (parent)
chain: GUUCCGUUGGCGUAAUGGUAACGCGUCUCCCUCCUAAGGAGAAGACUGCGGGUUCGAGUCCCGUACGGAACG

Variants of: B1
Test: yeast fitness relative to wild type (ratio to wild type); higher = fitter; tRNA-Arg(CCU), competitive growth, 37 C, YPD
Procedure, shortened: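 The tRNA-Arg(CCU) gene variants were made by chemical synthesis with a 3% per-site mutation rate at 69 sites and inserted at the native genomic locus of Saccharomyces cerevisiae. After pooling, the strains were competed in YPD at 37°C for 24 hours in six parallel replicates. Gene amplicons from the start population and each end population were read by 100-nucleotide paired-end sequencing, and Darwinian fitness relative to wild type was taken from genotype frequency changes. Genotypes needed ≥ 100 starting reads, and estimates < 0.5 were set to 0.5.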

| Variant | yeast fitness |
| --- | --- |
| GUUCCGUUGGCGUAAUGGUAACGCGUCCCCCUCCUAAGGAGAAGACUGCGGGUUCGAGUCCCGUACCGAACG [U28C G67C] | 0.845 |
| GUUCAGUUGGCGUAAUGGUAACGGGUCUCCCUCCUAAGGAGAAGACUGCGGGUUCGAGUCCCAUACGGAACG [C5A C24G G63A] | ≤ 0.5 |
| GUUCCGUUGGCGUAAUGGUAAGGCGUCUCGCUCCUAAGGAGAAGACCGCGGGUUCGAGUCCCGUACGGAUCG [C22G C30G U47C A70U] | ≤ 0.5 |
| GUUCCGUUGGCGUAAUGGUAACGAGUCUCCCUACUAUGGAGAAGACUGCCGGUUCGAGUCUCGUACGGAACG [C24A C33A A37U G50C C61U] | ≤ 0.5 |
| GUUCCGUUGGCGUAAUGGUAACCCGUCUCCCUCCUAAGGAGAAGACUGCGGGUUCGAGUGUCGUACGGAACG [G23C C60G C61U] | ≤ 0.5 |
| GUUCCGUUGGCGUAAUGGUAACGCGCCUCCCUCCUAUGGAGAAGACUGCGGGUUCGAGUCCCGUACGGAACG [U26C A37U] | 0.702 |
| GUUCCGUUGGCGUAAUGGUAACGCGUCUCCCUCGUAAGGAGAAGACUGUGGGUUCGUGUCCCGUACGGAACG [C34G C49U A57U] | ≤ 0.5 |
| GUUGCGUUGGCGUAUUGGUAACGCGUCUCCCUCCUAAGGAGAAGACUGCGGGUUAGAGUCCCGUACGGAACG [C4G A15U C55A] | ≤ 0.5 |
| GUUCCGUUGGCGAUAUGGUAACGCGUGUCCCUCCUAAGGAGAAGAGUGCGGGUUCGAGUCCCGUACGGAACG [U13A A14U C27G C46G] | 0.553 |
| GUUCCGUUGGCGUAAUGGUAACGCGUCUCCCUCCUAAGGAGAUGAGUGCGGGUACGAGUCCCGUACGGAACG [A43U C46G U54A] | 0.538 |
| GUUCCGUUGGCGUAAUGGUAACGCGUCUCCCUCCAAAGGAGAAGACUGCGGGUUCGUGUCCCGUAGGGAACG [U35A A57U C66G] | ≤ 0.5 |
| GUUCCGUUGGCGUAAUGGUAACGCGUCUGCCUCCUAAGGAGAAGACUGGGGGUUCGGGUCCCGUACGGAACG [C29G C49G A57G] | 0.6 |
| GUACCGUUGGCGGAAUGGUAACGCGUCUCCCUCCUAAGGAGAAGACCGCGGGUUCGAGUCCCGUACGGACCG [U3A U13G U47C A70C] | ≤ 0.5 |
| GUUCCGUUGGCGAAAUGGUAACGCGUCUCCCUCCUAAGGAGAAGACUGCUGGUUCGAGUCCCGUACGCAACG [U13A G50U G68C] | 0.515 |
| GUUCCGUUGGCGUAAUGGUAACGCGUCUCCCUCCUAUGGAGAAGACUGAGGGUUCGAGUCCCGUAUGGAACG [A37U C49A C66U] | ≤ 0.5 |
| GUUCCGUUGGGGUAAAGGUAACGCGACUCCCUCUUAAGGAGAAGACUGCGGGUUGGAGUCCCGUACGGAACG [C11G U16A U26A C34U C55G] | ≤ 0.5 |
| GAUCCGCUGGCGUAAUGGUAACGCGUCUCCCUCCUAAGGAACAGACUGCCGGUUCGAGUCCCGUACGGAGCG [U2A U7C G41A A42C G50C A70G] | ≤ 0.5 |
| GGUCCGUUGGCGUAAUGGUAACGCGUCACCCUCCUAAGGAGAAGACUGCGGGUUCGAGUCCCGUACGGAACG [U2G U28A] | 0.645 |
| GUUCCGUUGGCGUAAUGGUGACGCGUCUCCCUCCUAAGGAGAAGACUGCGGGUUCGAGUACCGUACGGAACG [A20G C60A] | 0.751 |

| Variant | yeast fitness |
| --- | --- |
| GUUCCGUUGGCGUAUUGGUAACGCGUCUCCCUCCUAAGGUGAAGACUGCGGGUUCGAGUCCCAUACGGAACG [A15U A40U G63A] | ≤ 0.5 |
| GUUCCGUUGGGGUAAUGGUAACGCGUCUCCCUCCUAAGGAGAACACUGCGGGUUCGAGUCCCGUACGGAACG [C11G G44C] | 0.639 |
| GUUCCGUUGGCGUAAUGGUAGCGCGUCUCCCUCCUAAGGAGAACACUGCGGGUUCGAGUCCCGUACGGAACG [A21G G44C] | 0.963 |
| GUUCCGUUGGCGUAAUGGUUACGCGUCUCCCUCCUAAGGAGAAGAGUGCGCGUUCGAGUCUCGUACGGAACG [A20U C46G G51C C61U] | ≤ 0.5 |
| GUUCCGUUGGCGUAAUGGUAACGCGUCUCCCACCUACGGAGCAGACUGAGGGAUCGAGUCCCGUACGGAACG [U32A A37C A42C C49A U53A] | ≤ 0.5 |
| GUUCCGUUGGCGUAACGGUUACGCGUCUCCCCCCUAAGGAGAAGACUGCGGGUUCGAGUCCCGUACGGAACG [U16C A20U U32C] | 0.615 |
| GUUCCGUUGGCGUAAUGGUAACGCGUCUCCCUCCUAAGGAGAAGAGUGCGGGAUCGAGUCCCGUCCGGAACG [C46G U53A A65C] | ≤ 0.5 |
| GUUCCGUUGGCGUAGUGGUAACGCCUCUCCCUCCUAAGGAGAAGACUGCGGGUUUGAGUCCCGUACGGAACG [A15G G25C C55U] | 0.562 |
| GUUCCGUUGCCGUAAUGGUAACGCGUCUCCCUCCUAAGGAGAAGACUGCGGGUUCGAGUCCCGUCCGGAACG [G10C A65C] | 0.76 |
| GUUCCGUUGGGGUAAUGGUAACGCGUCUCCCACCUAAGGAGAAGAUUGCGGGUUCGAGUCCCGUACGGAACG [C11G U32A C46U] | 0.598 |
| GUUCCGUUGGCGUAAUGGUAACGCGUCUCCCUCCUUAGGAGAAGACUGCGGGUUCGAGUCCCGUUCAGAGCG [A36U A65U G67A A70G] | ≤ 0.5 |
| GUUCCGUUGGCGUGAUCGUAACGCGUCUCCCUCCUCAGGAGAAGACUAGGAGUUCGAGUCCCGUACGGACCG [A14G G17C A36C G48A C49G G51A A70C] | ≤ 0.5 |
| GUUCCGUUGGCGUAAUGGUAACGCGUCUCGCUGCUAAGGAGAAGACUGCGGGUUCGAGUGCCGUACGGACCG [C30G C33G C60G A70C] | ≤ 0.5 |
| GUUCCGUUGGCGUAAUGGAAACGGGUCUCCCUCCUAAGGAGAAGACUGCGGGUUCGAGUCCCGUACGGAACG [U19A C24G] | 0.633 |
| GUUCCGUUGGCGUAUUGGUAACGCGUCUACCUCCUAAGGAGAAGACUGGGGGUUCGAGUCCCGUACGGAACG [A15U C29A C49G] | 0.634 |
| GUUCCGUUGGCGUAAUGGUAACGAGUCUCCUUCCUAAGGAGAAGAUUGCGGGUUCGAGUCCCGUACGGAACG [C24A C31U C46U] | 0.785 |
| GUUCAGAUGGCGUAAUGGUAACGCCUCUCCCUCCUAAGGAGAAGAUUGCGGGUUCGAGUCCCGUACGGAACG [C5A U7A G25C C46U] | ≤ 0.5 |
| GUUCCGUUGGCGUAAUGCUAACGCGUUUCCCUCCUAAACAGAAGACUGCGGGUUCGAGUCCCGCACGGAACG [G18C C27U G38A G39C U64C] | ≤ 0.5 |
